How the values were obtained:
[1] = tested on: MDA-MB-231; test: Cytotoxicity in human MDA-MB-231 cells assessed as reduction in cell viability incubated for 48 hrs by CCK8 assay; assay type: functional, cell-based; conditions: MDA-MB-231, 48 h
Summary of the method: (§1)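 Exponentially growing cells, routinely kept in DMEM or RPMI1640 (line-dependent) with 10% FBS, penicillin/streptomycin at 37 °C and 5% CO₂, were seeded at 1.0 × 10⁴ cells/well in triplicate. The next day they were treated at 1.25–20 μM for 48 h. CCK-8 reagent was then added for 1 h and absorbance read at 450 nm. Controls received medium with 0.5% (v/v) DMSO.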

[2] = tested on: MCF7; test: Cytotoxicity in human MCF7 cells assessed as reduction in cell viability incubated for 48 hrs by CCK8 assay; assay type: functional, cell-based; conditions: MCF7, 48 h; summary of the method: as §1
[3] = tested on: HeLa; test: Cytotoxicity in human HeLa cells assessed as reduction in cell viability incubated for 48 hrs by CCK8 assay; assay type: functional, cell-based; summary of the method: as §1
[4] = tested on: Hep 3B2; test: Cytotoxicity in human Hep3B cells assessed as reduction in cell viability incubated for 48 hrs by CCK8 assay; assay type: functional, cell-based; summary of the method: as §1
[5] = tested on: T98G; test: Cytotoxicity in human T98G cells assessed as reduction in cell viability incubated for 48 hrs by CCK8 assay; assay type: cell-based; summary of the method: as §1
[6] = tested on: HepG2; test: Cytotoxicity in human HepG2 cells assessed as reduction in cell viability incubated for 48 hrs by CCK8 assay; assay type: functional, cell-based; conditions: HepG2, 48 h; summary of the method: as §1

Measured: IC50

COc1cc(-c2nc3cc(CO)ccc3o2)ccc1O
5.7 µM: [3]
> 20 µM: all other assays above

COc1cc(O)ccc1-c1nc2cc(CO)ccc2o1
2.9 µM: [3]
> 20 µM: all other assays above

OCc1ccc2oc(-c3ccc(O)c(Cl)c3)nc2c1
11 µM: [3]
> 20 µM: all other assays above

OCc1ccc2oc(-c3ccc(O)cc3)nc2c1
4.7 µM: [3]
> 20 µM: all other assays above

OCc1ccc2oc(-c3ccc4cc(O)ccc4c3)nc2c1
0.56 µM: [3]
> 20 µM: all other assays above

OCc1ccc2oc(-c3ccc4[nH]ccc4c3)nc2c1
8.9 µM: [3]
> 20 µM: all other assays above

OCc1ccc2oc(-c3ccc(Cl)cc3)nc2c1
16 µM: [3]
> 20 µM: all other assays above

Cc1cc(-c2nc3cc(CO)ccc3o2)cc(C)c1N
19 µM: [3]
> 20 µM: all other assays above

Reference: ChEMBL document CHEMBL4316635, “Synthesis, Structure Revision, and Cytotoxicity of Nocarbenzoxazole G” (J Nat Prod, 2019)
